# In ChEMBL document CHEMBL4715736, “Identification of anticancer agents based on the thieno[2,3-b]pyridine and 1H-pyrazole molecular scaffolds” (2016):
# Experiments:
# Type in all cases: functional
# RPMI-8226 = assay: Growth inhibition of human RPMI-8226 cells assessed as cell growth at 0.01 uM incubated for 48 hrs by sulforhodamine B assay relative to control; settings: read-out: Activity
# HT-29 = assay: Growth inhibition of human HT-29 cells assessed as cell growth at 0.01 uM incubated for 48 hrs by sulforhodamine B assay relative to control; settings: read-out: Activity
# ACHN [1] = assay: Growth inhibition of human ACHN cells assessed as cell growth at 0.01 uM incubated for 48 hrs by sulforhodamine B assay relative to control; settings: read-out: Activity
# UO-31 [2] = assay: Growth inhibition of human UO-31 cells assessed as cell growth at 0.01 uM incubated for 48 hrs by sulforhodamine B assay relative to control; settings: read-out: Activity
# PC-3 = assay: Growth inhibition of human PC-3 cells assessed as cell growth at 0.01 uM incubated for 48 hrs by sulforhodamine B assay relative to control; settings: read-out: Activity
# HOP-92 = assay: Growth inhibition of human HOP-92 cells assessed as cell growth at 0.1 uM incubated for 48 hrs by sulforhodamine B assay relative to control; settings: read-out: Activity
# NCI-H226 = assay: Growth inhibition of human NCI-H226 cells assessed as cell growth at 0.1 uM incubated for 48 hrs by sulforhodamine B assay relative to control; settings: read-out: Activity
# NCI-H522 [3] = assay: Growth inhibition of human NCI-H522 cells assessed as cell growth at 0.1 uM incubated for 48 hrs by sulforhodamine B assay relative to control; settings: read-out: Activity
# COLO 205 = assay: Growth inhibition of human COLO 205 cells assessed as cell growth at 0.1 uM incubated for 48 hrs by sulforhodamine B assay relative to control; settings: read-out: Activity
# Outline: (§1)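 NCI Developmental Therapeutics Program NCI60 panel. Compounds that were active in the 10 µM one-dose screen went on to dose–response testing. Growth at each concentration is expressed relative to untreated control (100%). GI50 (concentration giving 50% of maximal inhibition of proliferation) and TGI (concentration giving total growth inhibition) were derived from the curves.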
# HCT-15 = assay: Growth inhibition of human HCT-15 cells assessed as cell growth at 0.1 uM incubated for 48 hrs by sulforhodamine B assay relative to control; settings: read-out: Activity
# SNB-75 = assay: Growth inhibition of human SNB-75 cells assessed as cell growth at 0.1 uM incubated for 48 hrs by sulforhodamine B assay relative to control; settings: read-out: Activity
# M14 [4] = assay: Growth inhibition of human M14 cells assessed as cell growth at 0.1 uM incubated for 48 hrs by sulforhodamine B assay relative to control; settings: read-out: Activity
# SK-MEL-2 = assay: Growth inhibition of human SK-MEL-2 cells assessed as cell growth at 0.1 uM incubated for 48 hrs by sulforhodamine B assay relative to control; settings: read-out: Activity
# UACC-257 = assay: Growth inhibition of human UACC-257 cells assessed as cell growth at 0.1 uM incubated for 48 hrs by sulforhodamine B assay relative to control; settings: read-out: Activity
# SK-OV-3 [5] = assay: Growth inhibition of human SK-OV-3 cells assessed as cell growth at 0.1 uM incubated for 48 hrs by sulforhodamine B assay relative to control; settings: read-out: Activity
# SN12C = assay: Growth inhibition of human SN12C cells assessed as cell growth at 0.1 uM incubated for 48 hrs by sulforhodamine B assay relative to control; settings: read-out: Activity
# MOLT-4 = assay: Growth inhibition of human MOLT-4 cells assessed as cell growth at 1 uM incubated for 48 hrs by sulforhodamine B assay relative to control; settings: read-out: Activity
# A549 = assay: Growth inhibition of human A549/ATCC cells assessed as cell growth at 1 uM incubated for 48 hrs by sulforhodamine B assay relative to control; settings: read-out: Activity; outline: as §1
# HCT-116 = assay: Growth inhibition of human HCT-116 cells assessed as cell growth at 1 uM incubated for 48 hrs by sulforhodamine B assay relative to control; settings: read-out: Activity
# SF-539 = assay: Growth inhibition of human SF-539 cells assessed as cell growth at 1 uM incubated for 48 hrs by sulforhodamine B assay relative to control; settings: read-out: Activity
# OVCAR-5 = assay: Growth inhibition of human OVCAR-5 cells assessed as cell growth at 1 uM incubated for 48 hrs by sulforhodamine B assay relative to control; settings: read-out: Activity
# SK-OV-3 [6] = assay: Growth inhibition of human SK-OV-3 cells assessed as cell growth at 1 uM incubated for 48 hrs by sulforhodamine B assay relative to control; settings: read-out: Activity
# NCI-H522 [7] = assay: Growth inhibition of human NCI-H522 cells assessed as cell growth at 100 uM incubated for 48 hrs by sulforhodamine B assay relative to control; settings: read-out: Activity
# U-251 = assay: Growth inhibition of human U-251 cells assessed as cell growth at 100 uM incubated for 48 hrs by sulforhodamine B assay relative to control; settings: read-out: Activity
# SK-MEL-5 = assay: Growth inhibition of human SK-MEL-5 cells assessed as cell growth at 100 uM incubated for 48 hrs by sulforhodamine B assay relative to control; settings: read-out: Activity
# A498 [8] = assay: Growth inhibition of human A498 cells assessed as cell growth at 100 uM incubated for 48 hrs by sulforhodamine B assay relative to control; settings: read-out: Activity; outline: as §1
# ACHN [9] = assay: Growth inhibition of human ACHN cells assessed as cell growth at 100 uM incubated for 48 hrs by sulforhodamine B assay relative to control; settings: read-out: Activity
# MCF7 = assay: Growth inhibition of human MCF7 cells assessed as cell growth at 100 uM incubated for 48 hrs by sulforhodamine B assay relative to control; settings: read-out: Activity
# SF-268 = assay: Growth inhibition of human SF-268 cells incubated for 48 hrs by sulforhodamine B assay
# Outline: (§2)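 NCI DTP 60-line human tumour panel. Dose-response curves were run only for ligands active in the initial 10 µM screen. GI50 (concentration giving 50% of maximal inhibition of proliferation) and TGI (concentration giving total growth inhibition) were derived from these curves.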
# M14 [10] = assay: Growth inhibition of human M14 cells incubated for 48 hrs by sulforhodamine B assay
# Outline: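 NCI60 panel at the NCI Developmental Therapeutics Program. Only compounds active in the 10 µM screen went to dose-response testing. GI50, the concentration giving 50% of maximal inhibition of proliferation, and TGI, the concentration giving total growth inhibition, were derived from the dose-response curves.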
# OVCAR-3 = assay: Growth inhibition of human OVCAR-3 cells incubated for 48 hrs by sulforhodamine B assay; outline: as §2
# A498 [11] = assay: Growth inhibition of human A498 cells incubated for 48 hrs by sulforhodamine B assay; outline: as §1
# RXF 393 = assay: Growth inhibition of human RXF 393 cells incubated for 48 hrs by sulforhodamine B assay; outline: as §2
# TK-10 = assay: Growth inhibition of human TK-10 cells incubated for 48 hrs by sulforhodamine B assay; outline: as §2
# UO-31 [12] = assay: Growth inhibition of human UO-31 cells incubated for 48 hrs by sulforhodamine B assay; outline: as §2
# [13] = read-out: LC50 (the source's name)
smiles,measurement,setting,value
COc1cccc(NC(=O)c2sc3nc4c(cc3c2N)CN(Cc2ccccc2)CC4)c1,growth at 0.01 µM,RPMI-8226,98%
same,growth at 0.01 µM,HT-29,104%
same,growth at 0.01 µM,ACHN [1],97%
same,growth at 0.01 µM,UO-31 [2],92%
same,growth at 0.01 µM,PC-3,94%
same,growth at 0.1 µM,HOP-92,80%
same,growth at 0.1 µM,NCI-H226,87%
same,growth at 0.1 µM,NCI-H522 [3],95%
same,growth at 0.1 µM,COLO 205,98%
same,growth at 0.1 µM,HCT-15,95%
same,growth at 0.1 µM,SNB-75,92%
same,growth at 0.1 µM,M14 [4],95%
same,growth at 0.1 µM,SK-MEL-2,112%
same,growth at 0.1 µM,UACC-257,91%
same,growth at 0.1 µM,SK-OV-3 [5],100%
same,growth at 0.1 µM,SN12C,93%
same,growth at 1 µM,MOLT-4,78%
same,growth at 1 µM,A549,88%
same,growth at 1 µM,HCT-116,59%
same,growth at 1 µM,SF-539,79%
same,growth at 1 µM,OVCAR-5,95%
same,growth at 1 µM,SK-OV-3 [6],81%
same,growth at 100 µM,NCI-H522 [7],1%
same,growth at 100 µM,U-251,-54%
same,growth at 100 µM,SK-MEL-5,-34%
same,growth at 100 µM,A498 [8],-47%
same,growth at 100 µM,ACHN [9],-3%
same,growth at 100 µM,MCF7,3%
same,GI50,SF-268,3.66 µM
same,LC50 (concentration killing 50% of cells),SF-268,> 100 µM
same,TGI,SF-268,207 µM
same,GI50,M14 [10],12.7 µM
same,LC50 (concentration killing 50% of cells),M14 [10],> 100 µM
same,TGI,M14 [10],86.8 µM
same,GI50,OVCAR-3,7.53 µM
same,TGI,OVCAR-3,26.9 µM
same,CC50,OVCAR-3; [13],79.8 µM
same,GI50,A498 [11],3.82 µM
same,TGI,A498 [11],24.4 µM
same,CC50,A498 [11]; [13],> 100 µM
same,GI50,RXF 393,2.71 µM
same,TGI,RXF 393,12.9 µM
same,CC50,RXF 393; [13],> 100 µM
same,GI50,TK-10,4.82 µM
same,TGI,TK-10,21.6 µM
same,CC50,TK-10; [13],86.8 µM
same,GI50,UO-31 [12],3.27 µM
same,TGI,UO-31 [12],32.3 µM
same,CC50,UO-31 [12]; [13],> 100 µM
